Measurements reported in the EternaBench riboswitch data.

Test system: MS2 coat protein
Assay: apparent Kd, MS2 coat protein; higher = weaker binding; RNA-MaP array; FMN 200 µM where present
In short: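 Binding was read on Illumina sequencing-chip clusters where stalled E. coli RNA polymerase had transcribed each design. A titration of SNAP-549-labelled MS2 coat protein began at 0.7 or 1.5 nM and doubled to 3 µM, once without ligand and once with constant ligand, in 100 mM Tris-HCl pH 7.5, 80 mM KCl, 4 mM MgCl2, BSA, DTT, yeast tRNA and Tween-20. The apparent Kd is the median of filtered per-cluster binding-curve fits, based on green signal normalised to red-channel RNA signal and control-cluster median Fmax.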

[1] = designed as: ON switch for flavin mononucleotide, no ligand
[2] = ligand present: flavin mononucleotide, designed as: ON switch for flavin mononucleotide
[3] = designed as: OFF switch for flavin mononucleotide, no ligand
[4] = ligand present: flavin mononucleotide, designed as: OFF switch for flavin mononucleotide

Sequence	apparent Kd [1]	apparent Kd [2]	apparent Kd [3]	apparent Kd [4]
GGGUACAUCGGAGGAUAUCAUGUAAAUACAUGAGGAUCACCCAUGUCGAUGGAGACAUCGGAGACUGAGAAGGCCGAUGUACCG	41.8 nM	7.18 nM	–	–
UUUCUUGGGCAAGGAUAUCCUGUGCGGUUCCGGCUCGUGUCUGUCACAUGAGGAUCACCCAUGUGGGAGAAGGUGCCUGCGGUU	–	–	6.26 nM	6.64 nM
UGCUAGGAUGGGUCUAAUGGACCGCAGGAUAUGCUUGUACAUGAGGAUCACCCAUGUAACAUUGUGCAGAAGGGUGGAUCCACG	65.6 nM	11.6 nM	–	–
AACCUCGGAGGAUAUACCUACCGAUUCACAAGUGUCACAUCACAUGAGGAUCACCCAUGUAGAAGGUCGAGGCG	–	–	30 nM	97.1 nM
GGGCUGUCAGGAUAUCCCGGGCCCGGGUAAAUUUGGGCCCGGGAGAAGGGACAUGAGGAUCACCCAUGUGGCCC	–	–	39.2 nM	40.5 nM
ACGCUUUGGGAGAAGGUACGUGAAGUAUUAUCCACAUGAGGAUCACCCAUGUAAGGAUAUCCCGGCGUGAAAUAGGCUACAGCA	–	–	4.77 nM	11.3 nM
CGCUGCCACGCAGGAUAUGCAUUGGAUUCCAAUGCAGAAGGGCGAUUACAUGAGGAUCACCCAUGUGUUGGCAGUGAAGAAGAG	1230 nM	77.9 nM	–	–
AAGUUUGUACGAGGAUAUCAGUUGUUUCUAAAUUCAACAUGAGGAUCACCCAUGUAACAAUGGAGUGAGAAGGCGUGUGGGCAA	740 nM	554 nM	–	–
AAUUAGGUCACAGGAUAUACAACAACCAAUGCUGUAGAAGGGUGUCACAUACUUAGCUGACAUGAGGAUCACCCAUGUAUCCAC	172 nM	68.2 nM	–	–
UCGGGUUAUACAGGAUAUGUUUAGGUUUAUUCAUGCAGUUAUUAAUUUAUGACAGAAGGGUAUACAUGAGGAUCACCCAUGUCA	–	–	542 nM	387 nM
AAGCGAGGGACAGGAUAUGCGGCAAAACUCGCCGCAGAAGGGUCGACAUGAGGAUCACCCAUGUCCUUACGCUCCAAGUAGAGG	213 nM	359 nM	–	–
UCAUACGGUGAGGAUAUCUCCGUUAAAGUAUGUAGAGAAGGCGCUACAUGAGGAUCACCCAUGUUUGUGGGCAG	–	–	392 nM	278 nM
GUCAGCUCGUGAGGAUAUACAUGUGCUGGAUACAGCACUAUUAAGAUCACAUGAGGAUCACCCAUGUAGAAGGCACGAGCUGAU	–	–	49.5 nM	643 nM
CCUGCACAUGAGGAUCACCCAUGUCAGGAUAUCUCGCCGUGAAGAGCAACACGGUAUUAGAGAAGGGACACGGG	–	–	25.1 nM	23.3 nM
AGUUUACAUGAGGAUCACCCAUGUGAGGAUAUGGAAUCGCUGGCCGUAGCCAGUGGUUCCAGAAGGCGCGUGAU	–	–	99 nM	187 nM
CCGGAAACGGGUAGCUGACAUGAGGAUCACCCAUGUGAAUCACAGGAUAUGGAUCCUAAUUGGAUCCAGAAGGGUGUCAGCUAC	1020 nM	125 nM	–	–
UACAUCACGUAAGGAUAUACACGGGUUUCAAGAGUAGAAGGUACAAACAUGAGGAUCACCCAUGUAGACAUGGUUAAUAUUGUA	54.3 nM	40.6 nM	–	–
AUCCUGCGAGGAUAUACAUAGUGACGUCUGUUUGGUCUCAAACAUGAGGAUCACCCAUGUAGAAGGUGCGUCAC	–	–	66.3 nM	66.5 nM
UGUUACUAGGGAGGAUAUGGGAAGAUACAUGAGGAUCACCCAUGUUUAAGAAUGCCGAGAGGCAACUAGAAGGCCCUAGUACCU	354 nM	23.1 nM	–	–
UAGGGAGGAGGGAGGGAGACAUGAGGAUCACCCAUGUAAAGUCAGGAUAUUCUCAUAUUAUAUUAGGAGAAGGGAUACAUAUCU	–	–	47.5 nM	13.8 nM
UGUCCACAUGAGGAUCACCCAUGUGAGGAUAUCCAUAAACACAUCGUAUGUGUAUUAUGGAGAAGGCACACACA	–	–	16.1 nM	21.9 nM
GAGUAGUUGAUAGGAUAUUGAUUGUUAUAGGAUCAAGAAGGAUCUAACAUGAGGAUCACCCAUGUAGGACUAUUCCUGUGUAUC	22.1 nM	19.2 nM	–	–
UCAUUUCAGUAAGGAUAUUUAUUCAUGACGAUACAUGAGGAUCACCCAUGUAAAGAAGGUACUAAUACAAAUAAUGCAUUGUUC	–	–	11.9 nM	10.1 nM
